Data on nine compounds can be found in ChEMBL document CHEMBL1156178, “Discovery of novel 6,6-heterocycles as transient receptor potential vanilloid (TRPV1) antagonists” (J Med Chem, 2010).

A word on the solubility: it is the concentration that dissolves in the medium under given conditions. A low value points to little dissolved substance. Usually IC50 stands for the concentration at which inhibition is half-maximal. Usually half-life stands for the time needed for the level to fall by half in the phase considered. A low value points to rapid decline. One may read the Papp as a coefficient for how fast a substance crosses the barrier.

A short description of data set [1]: Solubility in 0.1 N HCL after 4 hrs by HPLC/MS analysis. In kind it is physicochemical.
Data set [2] concerns the target Transient receptor potential cation channel subfamily V member 1 (Homo sapiens, UniProt Q8NER1). The data set can be described thus: Antagonist activity at human recombinant TRPV1 expressed in HEK293 cells assessed as inhibition of capsaicin-induced calcium mobilization by FLIPR assay. Background: Calcium flux is commonly read through the fluorescence of an indicator in the cells.

Data set [3] in a line: Half life in rat at 2.7 mg/kg, iv and 2 mg/kg, po. In kind it is ADME, organism-based. The note with it: in vivo.
Data set [4] can be described thus: Metabolic stability in rat liver microsomes assessed as compound remaining at 1 uM after 10 mins by LCMS analysis. The data set is classed as ADME, Microsome. As to conditions: read-out: Activity. In outline:
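Compound (1 μM) incubated at 37 °C with 0.5 mg/mL male pooled rat liver microsomes; NADPH added to start the reaction. Aliquots were taken at 0 and 10 min and quenched into ice-cold acetonitrile with internal standard, then centrifuged. Parent was monitored as the M+1 ion by ESI-LCMS in selected-ion mode. Percent remaining was taken as the 10 min/0 min signal ratio, corrected by internal-standard recovery.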
(Microsomes from liver hold many membrane-bound enzymes, among them those of drug oxidation.)

The next data set deals with MDR1. The data set can be described thus: Apparent permeability across pig LLC-PK1 cells expressing MDR1. The data set is classed as ADME, cell-based, Sus scrofa.
The species named for data set [5] is Rattus norvegicus. The data set can be described thus: Analgesic activity against carrageenan-induced thermal hyperalgesia in rat. The note with it: read-out: MED. In kind it is functional.
Data set [6] deals with Rattus norvegicus. Kind of data set: Clearance in rat at […] iv dose. In kind it is ADME, organism-based. The arrangement: dose 1.5 mg/kg, route intravenous. The note with it: in vivo.

Converted amounts (≈) assume the structure as drawn.

Transient receptor potential cation channel subfamily V member 1, sequence (Q8NER1 whole entry): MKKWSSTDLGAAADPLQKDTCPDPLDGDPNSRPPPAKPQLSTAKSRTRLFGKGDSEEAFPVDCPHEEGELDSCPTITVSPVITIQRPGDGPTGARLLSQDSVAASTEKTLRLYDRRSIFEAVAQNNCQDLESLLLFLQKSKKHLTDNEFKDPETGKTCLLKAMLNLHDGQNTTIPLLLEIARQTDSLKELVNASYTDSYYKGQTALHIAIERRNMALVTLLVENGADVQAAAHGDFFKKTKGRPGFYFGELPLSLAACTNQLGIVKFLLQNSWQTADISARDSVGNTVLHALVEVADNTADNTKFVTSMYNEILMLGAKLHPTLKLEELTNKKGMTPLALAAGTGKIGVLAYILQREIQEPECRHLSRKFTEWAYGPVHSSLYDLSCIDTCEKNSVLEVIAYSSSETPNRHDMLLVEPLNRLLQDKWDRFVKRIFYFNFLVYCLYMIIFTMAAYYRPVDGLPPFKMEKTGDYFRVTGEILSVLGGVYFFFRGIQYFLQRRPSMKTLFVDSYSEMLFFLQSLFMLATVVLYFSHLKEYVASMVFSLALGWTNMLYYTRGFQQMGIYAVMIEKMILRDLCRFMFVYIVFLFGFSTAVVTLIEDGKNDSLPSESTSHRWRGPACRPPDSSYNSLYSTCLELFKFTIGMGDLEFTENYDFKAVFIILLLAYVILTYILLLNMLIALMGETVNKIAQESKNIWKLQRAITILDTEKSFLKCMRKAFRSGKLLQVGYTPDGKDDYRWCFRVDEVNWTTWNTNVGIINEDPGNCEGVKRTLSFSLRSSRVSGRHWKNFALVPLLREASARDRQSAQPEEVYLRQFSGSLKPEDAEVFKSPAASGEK

Turning to `FC(F)(F)c1ccc(Nc2ncnc3cc(-c4ncccc4C(F)(F)F)cnc23)cc1`, in data set [1], the concentration in solution (solubility at 4 h) came to 6 µg/mL (≈ 13.8 µM). For the same compound, the IC50 in data set [2] was 0.63 nM.

`FC(F)(F)c1ccc(Nc2ncnc3nc(-c4ncccc4C(F)(F)F)ccc23)cc1`: in data set [1], the solubility at 4 h came out at 9 µg/mL (≈ 20.7 µM). Besides, in data set [2], the IC50 is 0.83 nM.

For `FC(F)(F)c1ccc(Nc2ncnc3nc(-c4ncccc4C(F)(F)F)cnc23)cc1`, the concentration in solution in data set [1] (solubility at 4 h) came to 1 µg/mL (≈ 2.29 µM). Besides, in data set [2], the IC50 was 0.21 nM.

As to `FC(F)(F)c1ccc(Nc2ncnc3cc(-c4ncccc4C(F)(F)F)ccc23)cc1` [NGD-8243], in data set [1], the solubility at 4 h is 16 µg/mL (≈ 36.8 µM). In addition, in data set [3], the half-life is 8 h. The remaining at 10 min, 1 µM in data set [4] came out at 93%. Moreover, the Papp with MDR1 was 11 ×10⁻⁶ cm/s. Moreover, the minimal effective dose in the data set filed under Rattus norvegicus [5] is 0.1 mg/kg.

For `FC(F)(F)c1ccc(Nc2ncnc3cc(-c4ncccc4C(F)(F)F)ccc23)nc1`, the concentration in solution in data set [1] (solubility at 4 h) was 33 µg/mL (≈ 75.8 µM). For the same compound, in the data set on Rattus norvegicus [6], the CL is listed as 4.2 (ml/min)/kg. In addition, the remaining at 10 min, 1 µM in data set [4] was determined as 91%.

Compound `FC(F)(F)c1ccc(Nc2ccnc3cc(-c4ncccc4C(F)(F)F)cnc23)nc1` showed a solubility at 4 h in data set [1] of 38 µg/mL (≈ 87.3 µM). Also, the IC50 in data set [2] came to 308 nM.

For the compound `FC(F)(F)c1ccc(Nc2cncc3nc(-c4ncccc4C(F)(F)F)ccc23)nc1`, the solubility at 4 h in data set [1] worked out at 20 µg/mL (≈ 45.9 µM). Besides, in data set [2], the IC50 stood at 460 nM.

In data set [1], `FC(F)(F)c1ccc(Nc2ccnc3cc(-c4ncccc4C(F)(F)F)ccc23)nc1` showed a solubility at 4 h of 34 µg/mL (≈ 78.3 µM). The concentration for half-maximal inhibition (IC50) in data set [2] was found to be 1.65 nM.

As for `COCc1nc(Nc2ccc(C(F)(F)F)cc2)c2ccc(-c3ncccc3C(F)(F)F)cc2n1`, in the data set listed under Rattus norvegicus [5], the minimal effective dose stood at 0.3 mg/kg.
